RAM inhibit – inhibitors of the yeast RAM network | S. cerevisiae dse1pr::URA3 reporter, 5-FOA growth OD615, 2 d; analog-sensitive cbk1-as2 kinase mutant strain | actives 1.8% (n = 190,000) | inhibition, % at 50 µM | AID 868;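 active = inhibition above a set limit, 3 SD over mean compound inhibition, cut at about 8.4% in these data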;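 note: 0% = DMSO-only wells with no growth and 100% = 10 µM 1-NA-PP1 full growth; inhibition rescues growth on 5-FOA so higher OD means more RAM inhibition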
WT yeast gro inh – growth inhibition of WT yeast, mitochondrial fusion screen | AID 1362 | inhibition, % at 10 µM | actives 2.1% (n = 190,000) | mitochondrial fusion phenotypic screen, WT strain; in the data active = inhibition above about 58%; tested in S. cerevisiae
Yeast lifespan up – extends the lifespan of yeast | S. cerevisiae growth with nicotinamide, OD615; deaD strain in restrictive glucose medium | inhibition of the nicotinamide effect, % at 10 µM | actives 0.68% (n = 130,000);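 active = inhibition above a set limit, placed 3 SD over the median of all compounds, cut at about 26% in these data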;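 note: 0% = nicotinamide-treated wells and 100% = cells grown without nicotinamide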
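Material: Modified budding yeast, DeaD strain | Medium: Restrictive glucose medium | Probe or stimulus: 1.5 mM nicotinamide | Dosing: Single dose 10 µM compound, 0.25% DMSO | Times: 48 h at 30 °C | Technique: OD615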
Yeast growth inh – chemicals that inhibit yeast BB579 growth in restrictive medium (lifespan-shortening candidates); S. cerevisiae BB579 growth, OD615, 48 h; inhibition, % at 10 µM; actives 0.51% (n = 140,000); AID 804;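 active = inhibition above a set limit, 3 SD over the mean compound inhibition, cut at about 44% in these data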
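System: Saccharomyces cerevisiae DeaD strain BB579, replicative lifespan model yeast. Buffer or medium: restrictive glucose-based CSMM-D medium. Doses: one dose, 10 µM compound with 0.25% DMSO. Timing: 4 h preincubation and 48 h exposure at 30 °C. Detection: turbidity as optical density at 615 nm. Benchmarks: amphotericin B 10 µg/mL, positive.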
Cl transport mod – KCC2 (human) Cl- transport modulation; actives 2.2% (n = 190,000); Q9H2X9; B-score of Tl+ flux slope (higher = more flux/activation; lower = inhibition) at 10 µM; KCC2 cells, thallium flux FluoZin-2 fluorescence;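 active = thallium flux slope and its plate-corrected score both differing from the plate sample mean at a set confidence after two filtering rounds, in either direction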;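 note: slope of fluorescence scaled to starting intensity during 10 to 20 s after thallium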
Target sequence (Q9H2X9 whole entry, looked up): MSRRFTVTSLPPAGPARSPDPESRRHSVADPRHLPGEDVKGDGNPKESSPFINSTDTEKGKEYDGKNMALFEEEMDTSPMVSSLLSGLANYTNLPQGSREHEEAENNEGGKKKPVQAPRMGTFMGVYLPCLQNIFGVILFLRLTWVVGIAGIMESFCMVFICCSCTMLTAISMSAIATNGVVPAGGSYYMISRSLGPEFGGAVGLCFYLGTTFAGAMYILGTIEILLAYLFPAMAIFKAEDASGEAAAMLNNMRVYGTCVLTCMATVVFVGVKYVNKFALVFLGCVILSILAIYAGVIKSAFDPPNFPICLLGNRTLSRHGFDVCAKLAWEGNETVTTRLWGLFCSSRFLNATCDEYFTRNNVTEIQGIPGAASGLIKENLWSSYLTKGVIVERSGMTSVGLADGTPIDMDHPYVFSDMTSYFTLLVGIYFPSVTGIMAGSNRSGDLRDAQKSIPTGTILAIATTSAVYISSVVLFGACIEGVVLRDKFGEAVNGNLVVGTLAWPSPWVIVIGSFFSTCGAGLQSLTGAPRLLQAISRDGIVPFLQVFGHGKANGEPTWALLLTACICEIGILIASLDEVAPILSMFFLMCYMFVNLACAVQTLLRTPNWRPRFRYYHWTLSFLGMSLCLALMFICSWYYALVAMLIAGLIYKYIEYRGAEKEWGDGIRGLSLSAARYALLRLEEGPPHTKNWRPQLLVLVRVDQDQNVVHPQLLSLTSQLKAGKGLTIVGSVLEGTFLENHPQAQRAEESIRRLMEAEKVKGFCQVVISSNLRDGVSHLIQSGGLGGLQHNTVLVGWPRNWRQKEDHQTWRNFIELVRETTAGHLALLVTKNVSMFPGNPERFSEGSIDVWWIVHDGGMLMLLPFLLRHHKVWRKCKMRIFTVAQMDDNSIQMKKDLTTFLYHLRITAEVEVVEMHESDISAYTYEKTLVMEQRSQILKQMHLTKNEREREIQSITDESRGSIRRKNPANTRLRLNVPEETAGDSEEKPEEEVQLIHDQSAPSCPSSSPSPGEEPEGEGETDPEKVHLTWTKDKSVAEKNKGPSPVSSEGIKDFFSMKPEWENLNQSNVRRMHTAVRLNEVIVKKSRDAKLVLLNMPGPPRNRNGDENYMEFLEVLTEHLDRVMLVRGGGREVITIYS
* marks the source's active call; other numbers are inactive results; / = no result given. In the library only some 5.5% were active in any assay of this set; here they are far more common.

SMILES	RAM inhibit	WT yeast gro inh	Yeast lifespan up	Yeast growth inh	Cl transport mod
Cc1ccc(S(=O)(=O)N2CCC(C(=O)NNC(=O)C3CC3)CC2)cc1Cl	0	-7	/	/	-0.26
O=C(NCc1ccc(Cl)cc1)c1cnn2ccccc12	1	-14	-13	-10	1
FC(F)(F)c1cc(CCN2C(=S)NC[C@@H]2Cc2ccccc2)cc(C(F)(F)F)c1	6	64*	/	/	-2.5
Cc1ccccc1C(=O)NNC(=O)C(=O)Nc1cccc(Cl)c1C	4	-21	3	-3	46*
CC(NC(=O)CSc1nnc(-c2cccnc2)n1N)c1ccccc1 (configuration not stated)	2	-5	/	/	0.77
COc1ccc(Cc2nc(-c3ccccn3)no2)cc1	0	-5	-7	-17	/
O=C(CN1C(=O)CSc2cc(S(=O)(=O)N3CCCCCC3)ccc21)NCCc1ccccc1	3	10	2	-9	-7.8*
COc1ccc(-c2cc(-c3ccccc3O)[nH]n2)cc1	-1	37	-13	76*	-2
COc1ccc(/C=C2\N=C(SC)N(c3ccccc3OC)C2=O)cc1	8.4*	12	/	/	-0.42
O=S(=O)(c1ccccc1)c1nc(-c2ccco2)oc1NCc1ccccc1	4	11	-15	-31	-0.67
COc1ccc(S(=O)(=O)n2oc(=O)cc2-c2ccccc2)cc1OC	-1	4	18	57*	-1.3
CC1(C)C(C=C(Cl)Cl)C1C(=O)N1CCN(c2ccccc2)CC1 (configuration not stated)	2	43	31	-43	/
Nc1cccc2nc3ccccc3cc12	3	40	-5	59*	-0.29
CCN(CC)C(=O)c1ccc(S(=O)(=O)NCc2cccnc2)cc1	0	8	0	-37	0.21
CC(C)Oc1cccc(C(=O)NC(=S)Nc2ccccc2)c1	3	50	-5	-21	46*
C=CCn1c(=O)c(C(=O)OCC)c(O)c2ccccc21	-3	6	/	/	-1.9
CC(C)(C)c1nnc(N/N=C/c2ccc(Br)cc2)n(N)c1=O	2	10	-2	-21	-0.84
COc1ccc(/C=C/C(=O)NC(=S)NNC(=O)c2cccnc2)cc1	4	-9	6	-25	2.1
Cn1c(CCN2CCN(c3ccccc3)CC2)nc2cc(NC(=O)c3ccco3)ccc21	1	76*	-11	-47	/
CCC(C)(C)n1c(=O)[nH]c2c(c1=O)CCC2	1	3	-5	-44	/
CC(C)(C)NC(=S)NC(=O)C12CC3CCC(CC(C3)C1)C2	5	70*	8	-29	0.3
COc1ccc(Cl)cc1NC(=O)COC(=O)c1cc(NS(=O)(=O)c2cccs2)ccc1O	11*	4	3	-49	-0.12
CC(Cc1cccs1)NC(=O)Nc1ccc(F)cc1 (configuration not stated)	-1	-4	-11	-43	-0.44
S=c1[nH]nc(-c2ccc(Br)o2)n1Cc1ccccc1	2	1	-12	-10	3.4*
CC(C)c1ccccc1NC(=S)NN(Cc1ccccc1)c1ccccc1	6	62*	-9	7	0.81
SMILES	RAM inhibit	WT yeast gro inh	Yeast lifespan up	Yeast growth inh	Cl transport mod
Cc1onc(-c2c(F)cccc2Cl)c1C(=O)Nc1sc2c(c1C(N)=O)CCC2	4	67*	-19	-3	-0.15
Cc1cc(=O)[nH]c(SCC(=O)OCc2ccccc2)c1C#N	2	-7	/	/	-0.12
COc1cc2c(cc1OC)C(C)N(C(=S)Nc1ccccc1)CC2 (configuration not stated)	1	10	-4	-19	0.39
Cc1cc(NC(=O)c2ccc(S(=O)(=O)N3CCOCC3)cc2)nc2c1c(=O)oc1ccccc12	2	-1	-17	-42	/
N#C/C(=C\c1ccc(OCC(N)=O)cc1)c1ccccc1	3	16	-7	-30	0.052
CCC(C)c1ccc(OCCn2ccnc2)cc1 (configuration not stated)	2	71*	2	-13	-0.033
CC(C)COC(=O)/C(C#N)=C/c1c[nH]c2ccccc12	6	7	-2	-32	0.81
Cc1cccc(NC(=O)CSc2nnnn2-c2ccc3c(c2)OCCO3)n1	4	-5	/	/	-0.45
CCCn1nc(NC(=O)c2cccs2)c2cc3cc(C)ccc3nc21	/	/	/	/	-0.77
COC(=O)c1ccccc1NC1=C/C(=N\S(=O)(=O)c2cccs2)c2ccccc2C1=O	7	62*	-5	-32	/
COc1ccc(C(C)=O)cc1CSc1nnc(Nc2ccc(C)cc2C)s1	5	61*	-3	-29	-2.3
O=c1c2ccccc2sn1-c1ccccc1	3	95	41*	-7	0.27
Cc1ccc(N(C)C(=O)c2ccc3c(Cl)c4c(nc3c2)CCC4)cc1C	-1	83*	15	-29	-0.62
Cc1ccccc1C1C(C#N)=C2N=C(N)c3c(sc4c3CCCCC4)N2C2=C1C(=O)CCC2 (configuration not stated)	2	-16	-15	-6	/
CC1CCCN(C(=O)CSc2nnc(-c3cccnc3)n2C2CCCCC2)C1 (configuration not stated)	0	65*	-12	-41	0.32
Cc1ccc(NC(=S)c2nc3ccccc3[nH]2)c(C)c1	0	30	-8	8	65*
Cc1cccc(OCC(=O)NCC(=O)N/N=C/c2cc(Br)ccc2OCc2ccccc2)c1	4	18	6	-48	-0.16
CN1/C(=C\C(=O)COC(=O)c2ccc([N+](=O)[O-])o2)C(C)(C)c2ccccc21	5	94*	/	/	-0.8
CC(Cc1cccs1)NC(=S)Nc1ccc(Cl)cc1 (configuration not stated)	0	67*	-4	-32	-2.1
NC(=S)NN=C(Cc1ccccc1)Cc1ccccc1	0	54	/	/	1.3
O=[N+]([O-])c1ccc(Nc2c3ccccc3nc3ccccc23)cc1	3	77*	/	/	-0.33
O=C(COc1ccc(Cl)cc1Cl)NCCCCc1ccccc1	1	76*	-12	-75	-0.0023
CCCCCCCSc1nnc(-c2ccccc2N)c(=O)[nH]1	2	79*	/	/	-3.1
O=C(NCc1ccc(-c2nc3ccccc3s2)cc1)c1ccco1	4	15	-4	-18	0.61
C#CCCCCCCC#CCN(C)C	1	5	8	-12	0.39
O=C(COc1cccc(Cl)c1)NNC(=S)Nc1ccccc1	2	38	1	-11	2.6
O=C(O)C1C2C=CC(C2)C1C(=O)Nc1ccc(C(=O)N2CCCCC2)cc1 (configuration not stated)	2	68*	-9	-39	2.2
COc1cccc(C2CC(c3ccccc3)=NN2S(=O)(=O)c2ccc(C)cc2)c1OC (configuration not stated)	11*	57	/	/	0.31
CCCc1[nH][nH]c(=O)c1C(c1cccc(Cl)c1)C(C#N)C#N (configuration not stated)	2	3	17	-58	-1.5
Clc1nssc1=Nc1ccc(Br)cc1	2	71*	/	/	-0.97

Compound activity deposited in PubChem BioAssay by several laboratories.
